Bioassay records from PubChem.
mIAP act: activators of mouse IAP, primary screen, biochemical, luminescence, uHTS; intestinal alkaline phosphatase [Mus musculus]; muIAP, CDP-Star luminescence, 30 min; hits give high values; 1 = vehicle-only enzyme signal, 0 = enzyme-free wells; activation factor at 10 µM; 0.24% of 330,000 active; AID 2805, 2010;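 active = activation factor of at least 2 at 20 µM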
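also added = chemiluminescent substrate CDP-Star | test system = mouse IAP enzyme | signal = chemiluminescence readout | compound = DMSO-dissolved test compounds | incubation = 30 min at room temperature | benchmarks = DMSO wells, no-enzyme wells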
mIAP block: inhibitors of mouse IAP, primary screen, biochemical, luminescence, uHTS. intestinal alkaline phosphatase [Mus musculus]. purified mouse IAP, CDP-Star luminescence, 30 min. inhibition, % at 10 µM. 0.2% of 330,000 active. AID 2806, 2010;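 active = inhibition of at least 40% at 10 µM in the primary screen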;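 also: plate controls were DMSO with enzyme for no effect and no enzyme wells for full effect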
bIAP activator: bovine intestinal alkaline phosphatase activators, primary screen, biochemical, bovine IAP, CDP-star luminescence | 0.17% of 200,000 active | AID 1016, 2008 | alkaline phosphatase, intestinal [Bos taurus] | activation factor at 20 µM | purified bovine IAP, 30 min; hits give high values; fold of DMSO-control signal, blank-subtracted;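 active = activation factor of 2 or more at 20 µM, a signal rise over negative controls twice the positive control's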
hIAP block: human IAP inhibitors, primary screen, biochemical, luminescence, uHTS; Intestinal-type alkaline phosphatase (Homo sapiens), P09923; purified IAP, CDP-Star luminescence, 30 min; inhibition, % at 10 µM; 0.12% of 330,000 active; AID 2544, 2010;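 active = inhibition reaching a set limit with compound at 10 µM in the primary screen, cut at about 35% in these data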;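 also: plate controls were DMSO wells with enzyme for no effect and no-enzyme buffer wells for full effect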
Target sequence (P09923 whole entry, looked up): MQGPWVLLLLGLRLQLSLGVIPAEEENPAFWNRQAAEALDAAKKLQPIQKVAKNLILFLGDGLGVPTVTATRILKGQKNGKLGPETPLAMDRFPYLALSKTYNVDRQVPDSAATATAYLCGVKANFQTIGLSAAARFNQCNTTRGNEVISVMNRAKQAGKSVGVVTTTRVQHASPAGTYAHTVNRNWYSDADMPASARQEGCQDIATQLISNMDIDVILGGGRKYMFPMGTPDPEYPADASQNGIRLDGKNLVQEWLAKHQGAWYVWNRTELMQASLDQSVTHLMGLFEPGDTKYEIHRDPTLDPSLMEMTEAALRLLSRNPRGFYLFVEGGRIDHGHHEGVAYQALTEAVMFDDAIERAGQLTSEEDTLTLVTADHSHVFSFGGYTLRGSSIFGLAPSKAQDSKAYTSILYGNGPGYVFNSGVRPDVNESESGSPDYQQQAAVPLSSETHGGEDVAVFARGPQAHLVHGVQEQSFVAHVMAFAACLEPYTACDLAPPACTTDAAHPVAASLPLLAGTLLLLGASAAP
hIAP act: human IAP activators, primary screen, biochemical, luminescence, uHTS | 0.16% of 330,000 active | Intestinal-type alkaline phosphatase (Homo sapiens), P09923 | purified human IAP, CDP-Star luminescence, 30 min; hits give high values; 1 = vehicle-only enzyme, 0 = enzyme-free background | AID 2524, 2010 | activation factor at 10 µM;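 active = activation factor of the enzyme at least 2-fold when tested at 20 µM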
bIAP inhibitor: bovine intestinal alkaline phosphatase inhibitors, primary screen, selectivity assay for TNAP inhibitor project, biochemical, bovine IAP, CDP-star luminescence; alkaline phosphatase, intestinal [Bos taurus]; purified bovine IAP, 30 min; inhibition, % at 20 µM; 190,000 tested, under 10 active; AID 1019, 2008;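 active = over 50% inhibition of intestinal alkaline phosphatase at 20 µM in the single-dose screen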
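Assay system: bovine IAP enzyme; medium: DEA buffer 100 mM, pH 9.8, with MgCl2 1.0 mM, ZnCl2 0.02 mM; doses: 20 µM single dose; incubation: enzyme reaction for 30 min at room temperature; detection: CDP-star luminescence signal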
hIAP act confirm: human IAP activators, confirmation, biochemical, luminescence, single concentration, uHTS hits; activation (%Activity, negative = activation), % at 8.3 µM; 10% of 880 active; shares compounds with hIAP act; purified IAP, CDP-Star luminescence, 30 min; hits give low values;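 active = at least twofold enzyme activation in any of six single-dose repeats, which the averaged readout prints as negative percent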
An asterisk follows results filed as active; · = not tested or not shown. Compounds with a hit are over-represented: about 0.77% of the library has one in this group of screens.

SMILES	mIAP act	mIAP block	bIAP activator	hIAP block	hIAP act	bIAP inhibitor	hIAP act confirm
O=C1/C(=C\c2ccc(O)c(O)c2)N=C2CCCCCN12	0.63	37	·	57*	0.43	·	-29
CC(C)CC(=O)NC(=S)Nc1ccccc1C(=O)Nc1ccccc1	0.68	32	1.1	-170	2.7*	-10	21
CC1COC(c2cccn2Cc2ccccc2Cl)=N1 (configuration not stated)	0.99	1	1	14	0.86	2	·
S=C(Nc1ccc2snnc2c1)N1CCN(c2ccccn2)CC1	1	-4	1	10	0.9	2	·
Cn1c(C(O)c2ccc3c(c2)OCO3)nc2ccccc21 (configuration not stated)	0.88	12	1.3	-36	1.4	-32	·
COc1cc(/C=C2\SC(=S)N(Nc3ccccc3)C2=O)ccc1O	0.59	41*	1	40*	0.6	-4	8
Cc1nnsc1C(=O)Nc1ccc(S(=O)(=O)N2CCCC(C)C2)cc1 (configuration not stated)	0.94	6	·	-26	1.3	·	·
COc1ccc(CN2CCC(n3nccc3NC(=O)C3CCCC3)CC2)cc1	1.2	-18	·	-95	2	·	·
CCCCNCCCCOc1ccccc1	1	-4	0.8	-110	2.1*	22	-70
Cc1ccc(C)c(NC(=O)c2cc(-c3cc(C)ccc3O)n[nH]2)c1	1.1	-12	·	-121	2.2*	·	-58
C=C(C)c1cccc(C(C)(C)NC(=O)Nc2ccc(OC)cc2)c1	1.1	-8	1	20	0.8	-1	·
CCOc1ccc(C2=Nn3c(CC)nnc3SC2)cc1	0.99	1	·	2	0.98	·	·
Cc1cc(C)c2nc(SCC(=O)NNC(=O)c3ccco3)c(C)cc2c1	0.97	3	1.1	-103	2*	-8	-59*
CC1(C)CC(NS(=O)(=O)c2ccc(S(N)(=O)=O)cc2)CC(C)(C)N1	0.94	6	·	-1	1	·	·
NCCS(=O)(=O)O	1	-4	·	8	0.92	·	·
CC(C)Cn1c(N)c(C(=O)COC(=O)c2ccncc2)c(=O)n(C)c1=O	1.1	-12	1.1	-27	1.3	-8	·
CCN(CC)c1ccc(N=Nc2nn(C)c(C)c2[N+](=O)[O-])cc1	0.67	33	0.8	47*	0.53	24	35
CC1CN(CCCCOc2ccc(F)cc2)CC(C)O1 (configuration not stated)	1.1	-8	1	16	0.84	-4	·
CCc1ccc(-c2cc(C(=O)N/N=C/c3ccccn3)[nH]n2)cc1	1	-3	1	-72	1.7	-1	·
Cc1ccc(NC(=O)c2ccncc2)cc1[N+](=O)[O-]	1.1	-7	1.1	-105	2.1*	-12	54
O=C(N/N=C/c1cccc([N+](=O)[O-])c1)c1nc2ccccc2c(=O)[nH]1	0.74	26	·	-140	2.4*	·	33
CC(=O)N1CCOc2ccc(S(=O)(=O)N3CCCC(C)C3)cc21 (configuration not stated)	1.1	-8	·	43*	0.57	·	54
Cc1ccc(-c2[nH]ncc2C(=O)c2ccc(Br)cc2)c(O)c1	0.99	1	·	-105	2*	·	1
CCn1c(C)nc2cc(C(=O)NNC(=S)Nc3ccccc3)ccc21	1	-4	1.6	-111	2.1*	-60	29
CCCCc1cc(=O)oc2c(C)c(OCc3nn[nH]n3)ccc12	1.2	-19	·	-6	1.1	·	·
SMILES	mIAP act	mIAP block	bIAP activator	hIAP block	hIAP act	bIAP inhibitor	hIAP act confirm
CCCCCCc1c(C)nc(-n2[nH]c(C)c(CCO)c2=O)[nH]c1=O	0.84	16	1.2	-128	2.3*	-19	-56
Cc1nnc(N2CCc3ccccc3C2)[nH]c1=O	0.95	5	0.9	36*	0.64	6	-43
COc1cccc(/C=N/NC(=O)CNC(=O)c2ccncc2)c1O	0.95	5	·	-116	2.2*	·	-42
COc1ccc2nc3cc(Cl)ccc3c(Nc3cc(CN4CCCC4)c(O)c(CN4CCCC4)c3)c2n1	0.88	12	·	43*	0.57	·	-60*
O=C(Nc1ccccc1)Nc1ccc(Br)cc1F	1.8	-81	0.9	17	0.83	14	·
COc1ccc2c(c1)c1nnc(SCC(=O)N3CCCCC3C)nc1n2C (configuration not stated)	·	·	1	·	·	5	·
Cc1ccccc1N1CCN(C(=O)c2ccccc2NC(=O)/C=C\C(=O)O)CC1	1	-1	0.9	37*	0.63	10	5
C#CC(CC)(CC)NC(=O)Nc1ccccc1C(=O)OC	0.88	12	1.1	39*	0.61	-6	-4
Cc1[nH]c2ccccc2c1C(=O)C(=O)NCc1ccco1	1.1	-5	0.9	-6	1.1	6	·
COc1ccc(N2CCN(C(CNC(=O)OCc3ccccc3)c3ccco3)CC2)cc1 (configuration not stated)	1	-2	1.1	0	1	-13	·
CCOC(=O)c1sc(NC(=O)/C=C/c2ccccc2)nc1C	0.89	11	1.4	-120	2.2*	-44	1
C=CCn1c(CNS(=O)(=O)c2ccc(Cl)cc2)n[nH]c1=S	0.83	16	·	42*	0.58	·	-26
COc1ccccc1CNC(=O)c1ccc(N2CCOCC2)c([N+](=O)[O-])c1	1	-3	0.9	16	0.84	14	·
COc1ccc(Cc2nc3ccc(C(=O)NC(C)c4cn(C)nc4C)cc3o2)cc1 (configuration not stated)	0.96	4	·	-22	1.2	·	·
CCCCn1c(N)c(N(Cc2ccccc2OC)C(=O)CN2C(=O)NC3(CCCC3)C2=O)c(=O)[nH]c1=O	1	-1	·	-8	1.1	·	·
CCCn1c(SCCc2ccccc2)nc2c1c(=O)[nH]c(=O)n2C	0.98	2	0.9	17	0.83	8	·
Cc1ccc(-n2c(-c3cccnc3)n[nH]c2=S)c(C)c1	0.94	6	0.9	-200	3*	14	15
CC(C)CCNc1ncnc2c1nnn2Cc1ccccc1Cl	0.96	4	0.9	80*	0.2	7	40
Nc1nc(CN2CCN(Cc3ccc4c(c3)OCO4)CC2)nc(Nc2ccccc2)n1	1	-1	1.1	-102	2*	-5	-1
O=C(CN(C(=O)c1csnn1)c1cccc2ccccc12)NCc1ccc(F)cc1	1	-1	·	7	0.93	·	·
